Assay results: ChEMBL document CHEMBL1142703, “Novel ligands for the chemokine receptor-3 (CCR3): a receptor-modeling study based on 5D-QSAR” (J Med Chem, 2005)

target: T1, C-C chemokine receptor type 3 (Homo sapiens, UniProt P51677); assay: Inhibition of [125I]eotaxin-1 binding to human chemokine receptor (hCCR3-C1)
T1 sequence (P51677 whole entry): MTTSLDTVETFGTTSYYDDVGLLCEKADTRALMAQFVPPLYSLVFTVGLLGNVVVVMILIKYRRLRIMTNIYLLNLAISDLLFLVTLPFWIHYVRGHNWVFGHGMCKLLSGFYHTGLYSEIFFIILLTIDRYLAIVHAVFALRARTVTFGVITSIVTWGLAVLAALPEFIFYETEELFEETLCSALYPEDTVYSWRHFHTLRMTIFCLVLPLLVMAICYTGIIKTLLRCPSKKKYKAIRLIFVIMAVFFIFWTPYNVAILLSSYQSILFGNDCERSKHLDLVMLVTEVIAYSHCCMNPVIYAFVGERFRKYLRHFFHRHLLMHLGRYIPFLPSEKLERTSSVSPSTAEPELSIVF
In short: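 K562 leukemia myelogenic blast cells transfected with human CCR3 (hCCR3-C1). Binding of the radioligand 125I-eotaxin-1 was measured in a scintillation proximity format. Controls: specific binding with no displacer added, and nonspecific binding with unlabeled eotaxin or test compound added. Bound radioactivity was counted by scintillation. Ki was obtained by iterative fitting of the data to a law-of-mass-action model.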

SMILES | Ki
COc1ccc(C(CNCCc2cc(C)cc(C)c2)N2CCN(C3CCCCC3)CC2)cc1 (stereo not given) | 50 nM
COc1ccc(NC(=O)NCC(c2ccc(C(F)(F)F)cc2)N2CCN(C3CCCCC3)CC2)cc1 (stereo not given) | 1710 nM
COc1ccc(NC(=O)NCC(c2ccccc2OC)N2CCN(C3CCCCC3)CC2)cc1 (stereo not given) | 10500 nM
FC(F)(F)c1ccc(CCNCC(c2ccccc2)N2CCN(C3CCCCC3)CC2)cc1 (stereo not given) | 1310 nM
O=C(NCC(c1ccccc1)N1CCN(C2CCCCC2)CC1)Nc1ccc(C(F)(F)F)cc1 (stereo not given) | 1460 nM
CC(C)(C)c1ccc(CCNCC(c2ccc(C(F)(F)F)cc2)N2CCN(C3CCCCC3)CC2)cc1 (stereo not given) | 832 nM
O=C(NCC(c1ccc(C(F)(F)F)cc1)N1CCN(C2CCCCC2)CC1)Nc1ccc(C(F)(F)F)cc1 (stereo not given) | 1310 nM
Cc1ccc(CCNCC(c2ccc(N(C)C)cc2)N2CCN(c3ccccc3)CC2)cc1 (stereo not given) | 435 nM
COc1ccc(C(CNCCc2ccc(F)cc2)N2CCN(C)CC2)cc1 (stereo not given) | 11700 nM
CC(C)(C)c1ccc(C(CNC(=O)Nc2ccc(F)cc2)N2CCN(C3CCCCC3)CC2)cc1 (stereo not given) | 1120 nM
COc1ccc(NC(=O)NCC(c2ccccc2)N2CCN(C3CCCCC3)CC2)cc1 (stereo not given) | 9830 nM
CC(C)(C)c1ccc(C(CNC(=O)Nc2ccccc2)N2CCN(C3CCCCC3)CC2)cc1 (stereo not given) | 1130 nM
Cc1ccc(CCNCC(c2ccc(C(F)(F)F)cc2)N2CCN(C3CCCCC3)CC2)cc1 (stereo not given) | 545 nM
CN(C)c1ccc(CCNCC(c2ccc(C(F)(F)F)cc2)N2CCN(c3ccccc3)CC2)cc1 (stereo not given) | 605 nM
COc1ccc(NC(=O)NCC(c2ccc(C(F)(F)F)cc2)N2CCN(c3ccccc3)CC2)cc1 (stereo not given) | 14800 nM
FC(F)(F)c1ccc(C(CNCCc2ccccc2)N2CCN(C3CCCCC3)CC2)cc1 (stereo not given) | 484 nM
CC(C)(C)c1ccc(C(CNC(=O)Nc2ccc(C(F)(F)F)cc2)N2CCN(C3CCCCC3)CC2)cc1 (stereo not given) | 972 nM
CN(C)c1ccc(C(CNC(=O)Nc2cc(Cl)cc(Cl)c2)N2CCN(C3CCCCC3)CC2)cc1 (stereo not given) | 987 nM
CN(C)c1ccc(C(CNC(=O)Cc2ccc(C(F)(F)F)cc2)N2CCN(c3ccccc3)CC2)cc1 (stereo not given) | 34900 nM
CC(C)(C)c1ccc(C(CNCCc2ccccc2)N2CCN(C3CCCCC3)CC2)cc1 (stereo not given) | 350 nM
